In ChEMBL document CHEMBL4020824, “Discovery of Potent and Orally Bioavailable Dihydropyrazole GPR40 Agonists” (J Med Chem, 2018):
The source made the active and inactive calls. The rule behind the calls is not given here.

Assays:
[1] = molecular target: T1, Free fatty acid receptor 1 (Homo sapiens, UniProt O14842); test: Agonist activity at human GPR40 expressed in CHOA12 cells assessed as induction of Ca2+ mobilization by FLIPR assay; type: functional, cell-based
Liver [2] = test: (§1) Drug level in human liver microsomes treated with 2-((4S,5S)-1-(4-(((3R,4R)-1-(5-Chloro-2-methoxypyridin-4-yl)-3-methylpiperidin-4-yl)oxy)phenyl)-4-methyl-3-(trifluoromethyl)-4,5-dihydro-1H-pyrazol-5-yl)acetic acid at 1 to 3 uM incubated for 20 mins in presence of NADPH measured after 90 mins by LC/MS/MS analysis; type: ADME, microsome
How it was run: (§2)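 Human or rat liver microsomal incubations. The read-outs were % parent remaining, % D-ring dealkylation metabolites, % GSH adducts, and half-life (min). The metabolites followed were CYP450-mediated oxidative de-alkylation products (phenols) and GSH conjugates.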

Liver [3] = test: as §1, with “rat” for “human”; type: ADME, microsome; how it was run: as §2
[4] = molecular target: T1, Free fatty acid receptor 1; test: Agonist activity at human GPR40 expressed in CHOA12 cells assessed as induction of Ca2+ mobilization at 8.3 uM by FLIPR assay relative to compound 2; type: functional, cell-based
[5] = Clearance in Sprague-Dawley rat at 1 mg/kg, iv administered as single dose measured up to 24 hrs post dose by LC-MS/MS analysis; type: ADME, organism-based; details: in vivo
[6] = Oral bioavailability in C57BL6 mouse at 3 mg/kg administered as single dose via gavage measured up to 24 hrs post dose by LC-MS/MS analysis; type: ADME, organism-based; details: in vivo
Liver [7] = test: Half life in rat liver microsomes at 1 to 3 uM incubated for 20 mins in presence NADPH measured up to 90 mins by LC/MS/MS analysis; type: ADME, microsome; details: microsomes, 20 min, 3 µM
[8] = Tmax in C57BL6 mouse at 3 mg/kg, po administered as single dose measured up to 24 hrs post dose by LC-MS/MS analysis; type: ADME, organism-based; details: in vivo
[9] = Cmax in C57BL6 mouse at 3 mg/kg, po administered as single dose via gavage measured up to 24 hrs post dose by LC-MS/MS analysis; type: ADME, organism-based; design: dose 3 mg/kg, route oral; details: in vivo
[10] = Half life in CD1 mouse at 1 mg/kg, iv administered as bolus dose or 1 mg/kg, po administered as single dose measured up to 24 hrs post dose by LC-MS/MS analysis; type: ADME, organism-based; details: in vivo
Liver [11] = test: Stability in rat liver microsomes assessed as parent compound remaining at 1 to 3 uM incubated for 20 mins in presence NADPH measured up to 90 mins by LC/MS/MS analysis; type: ADME, microsome; details: microsomes, 20 min, 3 µM; how it was run: as §2
[12] = Cmax in cynomolgus monkey at 0.5 mg/kg, po administered as single dose measured up to 24 hrs post dose by LC-MS/MS analysis; type: ADME, organism-based, Macaca fascicularis; design: dose 0.5 mg/kg, route oral; details: in vivo
[13] = Half life in Sprague-Dawley rat at 1 mg/kg, iv administered as single dose measured up to 24 hrs post dose by LC-MS/MS analysis; type: ADME, organism-based; details: in vivo
[14] = Volume of distribution at steady state in Sprague-Dawley rat at 1 mg/kg, iv administered as single dose measured up to 24 hrs post dose by LC-MS/MS analysis; type: ADME, organism-based; details: in vivo, read-out: Vdss
[15] = Half life in cynomolgus monkey at 0.2 mg/kg, iv administered as single dose measured up to 24 hrs post dose by LC-MS/MS analysis; type: ADME, organism-based, Macaca fascicularis; details: in vivo
[16] = Clearance in CD1 mouse at 1 mg/kg, iv administered as bolus dose or 1 mg/kg, po administered as single dose measured up to 24 hrs post dose by LC-MS/MS analysis; type: ADME, organism-based; details: in vivo
[17] = Clearance in cynomolgus monkey at 0.2 mg/kg, iv administered as single dose measured up to 24 hrs post dose by LC-MS/MS analysis; type: ADME, organism-based, Macaca fascicularis; details: in vivo
Liver [18] = test: Stability in human liver microsomes assessed as parent compound remaining at 1 to 3 uM incubated for 20 mins in presence NADPH measured up to 90 mins by LC/MS/MS analysis; type: ADME, microsome; details: microsomes, 20 min, 3 µM; how it was run: as §2
[19] = Tmax in Sprague-Dawley rat at 3 mg/kg, po administered as single dose measured up to 24 hrs post dose by LC-MS/MS analysis; type: ADME, organism-based; details: in vivo
Liver [20] = test: Half life in human liver microsomes at 1 to 3 uM incubated for 20 mins in presence NADPH measured up to 90 mins by LC/MS/MS analysis; type: ADME, microsome; details: microsomes, 20 min, 3 µM
[21] = Tmax in cynomolgus monkey at 0.5 mg/kg, po administered as single dose measured up to 24 hrs post dose by LC-MS/MS analysis; type: ADME, organism-based, Macaca fascicularis; details: in vivo
[22] = Oral bioavailability in cynomolgus monkey at 0.5 mg/kg administered via gavage as single dose measured up to 24 hrs post dose by LC-MS/MS analysis; type: ADME, organism-based, Macaca fascicularis; details: in vivo
[23] = Volume of distribution at steady state in cynomolgus monkey at 0.2 mg/kg, iv administered as single dose measured up to 24 hrs post dose by LC-MS/MS analysis; type: ADME, organism-based, Macaca fascicularis; details: in vivo, read-out: Vdss
[24] = Oral bioavailability in Sprague-Dawley rat at 3 mg/kg administered via gavage as single dose measured up to 24 hrs post dose by LC-MS/MS analysis; type: ADME, organism-based; details: in vivo
[25] = molecular target: T2, Peroxisome proliferator-activated receptor gamma (Homo sapiens, UniProt P37231); test: Agonist activity at PPARgamma (unknown origin)
T2 sequence (P37231 whole entry): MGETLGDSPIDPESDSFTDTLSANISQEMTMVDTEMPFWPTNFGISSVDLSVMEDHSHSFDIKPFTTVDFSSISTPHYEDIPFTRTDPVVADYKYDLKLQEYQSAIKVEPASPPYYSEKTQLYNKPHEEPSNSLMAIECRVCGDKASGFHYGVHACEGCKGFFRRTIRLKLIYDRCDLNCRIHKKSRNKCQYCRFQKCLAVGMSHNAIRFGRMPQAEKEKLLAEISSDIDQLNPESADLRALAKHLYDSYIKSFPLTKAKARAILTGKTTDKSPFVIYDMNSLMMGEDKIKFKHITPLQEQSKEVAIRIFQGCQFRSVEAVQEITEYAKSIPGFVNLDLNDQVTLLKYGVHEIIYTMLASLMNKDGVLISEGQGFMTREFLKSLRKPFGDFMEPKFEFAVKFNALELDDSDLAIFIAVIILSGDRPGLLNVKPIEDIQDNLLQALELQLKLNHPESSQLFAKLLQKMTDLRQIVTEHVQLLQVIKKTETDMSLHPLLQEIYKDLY

[26] = Volume of distribution at steady state in CD1 mouse at 1 mg/kg, iv via bolus dose or 1 mg/kg, po administered as single dose measured up to 24 hrs post dose by LC-MS/MS analysis; type: ADME, organism-based; details: in vivo, read-out: Vdss
[27] = Cmax in Sprague-Dawley rat at 3 mg/kg, po administered as single dose measured up to 24 hrs post dose by LC-MS/MS analysis; type: ADME, organism-based; design: dose 3 mg/kg, route oral; details: in vivo

T1 sequence (O14842 whole entry): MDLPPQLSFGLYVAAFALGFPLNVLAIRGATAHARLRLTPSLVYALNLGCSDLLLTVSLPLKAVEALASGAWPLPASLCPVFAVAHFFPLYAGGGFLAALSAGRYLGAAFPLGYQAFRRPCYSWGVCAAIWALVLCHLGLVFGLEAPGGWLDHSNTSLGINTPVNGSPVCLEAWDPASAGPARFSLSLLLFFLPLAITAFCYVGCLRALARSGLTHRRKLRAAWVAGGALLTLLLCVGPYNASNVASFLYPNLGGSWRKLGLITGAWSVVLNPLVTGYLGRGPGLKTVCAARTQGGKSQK

## COc1ccc(Cl)c(N2CCC(Oc3ccc(N4N=C(C(F)(F)F)[C@@H](C)[C@@H]4CC(=O)O)cc3)CC2)c1
[1]
  EC50: 100 nM

## CCOc1ccc(F)c(N2CCC(Oc3ccc(N4N=C(C(F)(F)F)[C@@H](C)[C@@H]4CC(=O)O)cc3)CC2)c1
[1]
  EC50: 220 nM

## C[C@@H]1CN(c2cc(O)ncc2Cl)CC[C@H]1Oc1ccc(N2N=C(C(F)(F)F)[C@@H](C)[C@@H]2CC(=O)O)cc1
Liver [2]
  Drug uptake: Metabolite_Detected
Liver [3]
  Drug uptake: Metabolite_Detected

## C[C@@H]1C(C(F)(F)F)=NN(c2ccc(OC3CCN(c4cc(Cl)ccc4Cl)CC3)cc2)[C@H]1CC(=O)O
[1]
  EC50: 250 nM

## COc1ccc(F)c(N2CCC(Oc3ccc(N4C[C@H](C(F)(F)F)C[C@@H]4CC(=O)O)cc3)CC2)c1
[4]
  Activity: Active

## COc1ccc(F)c(N2CC[C@@H](COc3ccc(N4C[C@H](C(F)(F)F)C[C@@H]4CC(=O)O)cc3)C2)c1
[4]
  Activity: Active

## COc1ccc(F)c(N2CCC(Oc3ccc(N4CCC[C@@H]4CC(=O)O)cc3)CC2)c1
[1]
  EC50: 1200 to 2600 nM
[4]
  Activity: Active

## COc1ccc(F)c(N2CC[C@H](COc3ccc(N4C[C@H](C(F)(F)F)C[C@@H]4CC(=O)O)cc3)C2)c1
[4]
  Activity: Active

## C[C@@H]1C(C(F)(F)F)=NN(c2ccc(OC3CCN(c4cccc(F)n4)CC3)cc2)[C@H]1CC(=O)O
[1]
  EC50: 390 to 860 nM

## COc1ccc(F)c(N2CCC(Oc3ccc(N4N=C(C(F)(F)F)[C@@H](C)[C@@H]4CC(=O)O)cc3)CC2)c1
[5]
  clearance: 17 mL/min/kg
[6]
  bioavailability: 96%
Liver [7]
  t1/2: 0.383 h
[8]
  Tmax: 1 h
[9]
  Cmax: 3400 nM
[10]
  half-life: 1.5 h
Liver [11]
  Stability: 27%
[12]
  Cmax: 200 nM
[13]
  half-life: 1.4 h
[14]
  Vd: 0.6 L/kg
[15]
  half-life: 5.3 h
[16]
  clearance: 6 mL/min/kg
[17]
  clearance: 6.6 mL/min/kg
Liver [18]
  Stability: 42%
[19]
  Tmax: 0.7 h
Liver [20]
  t1/2: 0.8 h
[21]
  Tmax: 2 h
[22]
  bioavailability: 66%
[23]
  Vd: 1.7 L/kg
[1]
  EC50: 110 nM
[24]
  bioavailability: 36%
[25]
  EC50: > 50000 nM
[26]
  Vd: 0.8 L/kg
[27]
  Cmax: 1100 nM

## COc1ccc(C#N)c(N2CCC(Oc3ccc(N4N=C(C(F)(F)F)[C@@H](C)[C@@H]4CC(=O)O)cc3)CC2)c1
[1]
  EC50: 680 nM

## COc1ccc(F)c(N2CCC(Cc3ccc(N4C[C@H](C(F)(F)F)C[C@@H]4CC(=O)O)cc3)CC2)c1
[4]
  Activity: Active
